Assay outcomes (PubChem BioAssay)
A selection: hits, their analogues and other compounds. The true share with any hit is near 1.3%.
PP5 primary – PP5 (human) phosphatase inhibition | P53041 | 0.18% of 320,000 active | inhibition, % at 6.7 µM | purified PP5c, OMFP substrate fluorescence | AID 1987;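 active = inhibition above the campaign's mean inhibition across all tested compounds plus 3 SD, cut at about 9.5% in these data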;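 also: 0% = DMSO only and 100% = 100 µM cantharidin control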
NR2E3 ag-1 – human photoreceptor-specific nuclear receptor agonism. Q9Y5X4. CHO-S Gal4-NCOR/VP16-NR2E3 two-hybrid, luciferase. inhibition of corepressor binding, % at 3.98 µM. 0.35% of 360,000 active. AID 602229;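 active = inhibition above the mean of all tested compounds plus 3 SD, cut at about 70% in these data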;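 also: 0% = DMSO with NR2E3 transfected cells and 100% = cells lacking NR2E3 construct; higher means lower luciferase signal from less NR2E3 corepressor binding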
Target sequence (Q9Y5X4 whole entry, looked up, the tested form may be a part): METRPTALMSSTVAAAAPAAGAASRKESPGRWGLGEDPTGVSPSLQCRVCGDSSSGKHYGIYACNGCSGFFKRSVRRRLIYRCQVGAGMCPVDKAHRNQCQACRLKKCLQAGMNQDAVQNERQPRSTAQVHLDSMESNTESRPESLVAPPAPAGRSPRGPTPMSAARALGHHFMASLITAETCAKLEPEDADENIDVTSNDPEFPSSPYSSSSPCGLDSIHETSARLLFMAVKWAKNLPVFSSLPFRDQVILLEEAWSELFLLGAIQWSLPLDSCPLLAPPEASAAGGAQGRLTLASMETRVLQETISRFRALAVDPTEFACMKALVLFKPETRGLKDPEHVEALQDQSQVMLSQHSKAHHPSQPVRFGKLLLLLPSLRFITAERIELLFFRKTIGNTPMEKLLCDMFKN
NR2E3 ag-2 – agonists of human nuclear receptor NR2E3; Q9Y5X4; GST-NR2E3/biotin-RetCOR TR-FRET, 1536-well; inhibition of corepressor binding, % at 4.78 µM; 0.12% of 320,000 active; AID 2300;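 active = percent inhibition above the cutoff of mean plus 3 SD of all tested compounds, set per screening campaign, cut at about 20% in these data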;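 also: 0% = DMSO wells and 100% = biotin wells as full block of FRET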
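Test system – NR2E3–RetCOR corepressor complex · Quantity – NR2E3 fusion 1.35 nM · Buffer or medium – Tris pH 7.5 · Incubation – Compound–protein incubation for 5 h at 4 °C · Technique – TR-FRET, Eu(K)-anti-GST donor, streptavidin-D2 acceptor, ex 340, em 617/671 nm · Evaluation – percent inhibition of 671/617 nm emission ratio versus biotin and DMSO controls · Plate – 1536-well format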
PP1 inh – counter-screen for PP5 inhibitors: inhibitors of human PP1-alpha; purified PP1alpha, OMFP fluorescence; 0.9% of 320,000 active; inhibition, % at 6.7 µM;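 active = inhibition above the mean inhibition of all tested compounds plus 3 SD, computed separately for each screening campaign, cut at about 15% in these data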
Target sequence (P62136 whole entry, looked up): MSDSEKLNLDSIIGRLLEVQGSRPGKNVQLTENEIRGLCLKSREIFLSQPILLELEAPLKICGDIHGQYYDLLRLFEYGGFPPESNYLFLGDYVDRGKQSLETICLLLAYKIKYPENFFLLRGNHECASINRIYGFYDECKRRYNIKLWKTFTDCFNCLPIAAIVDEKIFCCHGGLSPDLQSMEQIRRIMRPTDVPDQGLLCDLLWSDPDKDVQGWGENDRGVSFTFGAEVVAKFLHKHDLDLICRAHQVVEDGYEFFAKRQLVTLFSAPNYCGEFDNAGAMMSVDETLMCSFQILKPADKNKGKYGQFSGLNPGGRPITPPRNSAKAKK
NR2E3 ag confirm – confirmation of human NR2E3 agonists. 51% of 2,300 active. AID 624378. CHO-S mammalian two-hybrid NR2E3-NCOR, luciferase luminescence. shares compounds with NR2E3 ag-1. inhibition, % at 3.98 µM;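 active = average inhibition above a cutoff equal to the mean inhibition of all tested compounds plus one SD, cut at about 70% in these data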;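 also: 0% = DMSO in NR2E3 cells and 100% = DMSO in cells lacking NR2E3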
VP16 counter – counter-screen for NR2E3 agonists: GAL4-VP16 reporter inhibitors; shares compounds with NR2E3 ag-1; CHO-S GAL4-VP16 luciferase reporter, luminescence; inhibition, % at 3.98 µM; 29% of 2,300 active; AID 624379;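 active = mean inhibition above a cutoff equal to the average over all tested compounds plus one standard deviation, cut at about 70% in these data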;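 also: luciferase from a UAS reporter driven by GAL4-VP16 transactivation; 0% = DMSO with VP16-transfected cells and 100% = DMSO with cells lacking VP16; higher means less reporter light so more repression of VP16 activity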
Numbers without * were called inactive; nt = no result shown.

SMILES | PP5 primary | NR2E3 ag-1 | NR2E3 ag-2 | PP1 inh | NR2E3 ag confirm | VP16 counter
CCCc1cc(=O)[nH]c(SCC(=O)N2N=C(c3ccc(Cl)cc3)CC2c2ccco2)n1 (centres undefined) | -2 | 9 | 2 | -1 | nt | nt
CC(=O)Nc1ccc(S(=O)(=O)Oc2ccc(C(=S)N3CCC(O)CC3)cc2)cc1 | 0 | 29 | -5 | 1 | nt | nt
O=C(c1cc(COc2ccc(F)cc2Cl)on1)N1CCN(C2CCCC2)CC1 | 3 | 9 | -3 | 1 | nt | nt
O=C(N/C(=C\c1cccc([N+](=O)[O-])c1)C(=O)N1CCOCC1)c1cccc(Br)c1 | -1 | -28 | 2 | -1 | nt | nt
COc1ccc(NS(=O)(=O)c2ccc(C(=O)N3CCCCCC3)cc2)cc1 | nt | 76* | nt | nt | 37 | 48
CC1=Nc2cccc3cccc(c23)N1 | 1 | -19 | -3 | 4 | nt | nt
Fc1ccc(NC(=S)NNc2ncc(C(F)(F)F)cc2Cl)c(F)c1 | 3 | 80* | 4 | 0 | 67 | 57
CCOC(=O)/C(C#N)=C/Nc1ccccc1OC(F)(F)F | 2 | -5 | 5 | 3 | nt | nt
O=C(Nc1cccc(F)c1)C1CCCN(c2cnccn2)C1 (centres undefined) | 1 | -15 | -1 | -3 | nt | nt
NC(=O)c1c(NC(=O)c2ccc([N+](=O)[O-])o2)sc2c1CCCC2 | 1 | 5 | 5 | 4 | nt | nt
O=C1/C(=C/c2cccc(F)c2)Oc2cc(O)ccc21 | 3 | -33 | 0 | 2 | nt | nt
COc1ccc(-c2csc(NC(=O)Cc3cc(OC)c(OC)c(OC)c3)n2)cc1OC | 1 | 48 | -2 | -3 | 10 | 44
CCOc1ccc(N2C(=O)c3cccnc3C2Nc2ccc(Cl)cc2)cc1 (centres undefined) | 3 | -9 | -5 | 5 | nt | nt
S=C(NCCc1ccccc1)Nc1cccc2cnccc12 | 0 | 74* | 1 | 0 | 91* | 79*
COc1ccc(CN(C)C(=S)Nc2ccc(Cl)cc2)cc1 | 3 | 0 | 1 | 3 | nt | nt
CC1=C(C(=O)N2CCCCCC2)CC(CC(=O)NC2CCCC2)C(=O)N1Cc1ccc(C(C)(C)C)cc1 (centres undefined) | nt | 30 | nt | nt | nt | nt
CSCCC(c1nnnn1C1CCCCC1)N1CCN(C/C=C/c2ccccc2)CC1 (centres undefined) | nt | -8 | nt | nt | nt | nt
CC1(Cc2ccc(OC(F)(F)F)cc2)C(=O)Nc2ccc(S(=O)(=O)NC3CCCCC3)cc21 (centres undefined) | nt | 85* | nt | nt | 51 | 23
Cc1cc(=O)[nH]c(SCc2cccc(Br)c2)n1 | 0 | 24 | 2 | 2 | nt | nt
CC(=O)Nc1ccc(S(=O)(=O)NCCSCc2ccccc2Cl)cc1 | 2 | 71* | 4 | -2 | 82* | 65
CC(C)OC(=O)CC(=O)CSc1nc(-c2ccc(F)cc2)cc(-c2ccccc2)c1C#N | 5 | -32 | 1 | 6 | nt | nt
CC1(C(=O)Nc2ccc3[nH]ncc3c2)CCN1C(=O)Cc1ccc(-c2ccccc2)cc1 (centres undefined) | nt | 53 | nt | nt | 78* | 65
CC(=O)N1CCc2cc(S(=O)(=O)NC3CCCc4ccccc43)ccc21 (centres undefined) | 4 | 67 | 3 | -1 | 56 | 53
Cc1ccc(C(=O)Sc2cccccc2=O)cc1 | 4 | 101* | -3 | 1 | -22 | -82
O=C(CSc1nnnn1-c1ccc2c(c1)OCCO2)Nc1nc2c(s1)CCCC2 | 4 | 96* | 3 | 0 | 98* | 5
SMILES | PP5 primary | NR2E3 ag-1 | NR2E3 ag-2 | PP1 inh | NR2E3 ag confirm | VP16 counter
COc1ccc(CCNc2ccc(N3C(=O)CC(C)C3=O)cc2[N+](=O)[O-])cc1OC (centres undefined) | 2 | 75* | 2 | -3 | 57 | 73*
CC(=O)Nc1ccc(Nc2cc(C)nc3c(-c4ccccc4)cnn23)cc1 | 4 | 50 | 1 | -1 | 52 | -11
O=S(=O)(c1cc(F)ccc1F)N1CCN(c2ccccn2)CC1 | 1 | -12 | -3 | -3 | nt | nt
CCN(CC)CCCN1C=C2C(=O)C(C)(OC(=O)CCC(=O)OC)C(=O)C(Br)=C2C=C1c1ccc(OC)cc1 (centres undefined) | 4 | -3 | 6 | 8 | nt | nt
N#C/C(=N\Nc1ccc(Cl)c(Cl)c1)C(=O)C1CC1 | 6 | 80* | 7 | 2 | 100* | 55
CCCCc1nnc(NC(=O)CSc2nc(O)c(-c3ccccc3)c(=O)[nH]2)s1 | 3 | 1 | 3 | 4 | nt | nt
CSc1ccccc1CNc1nc(NCC2CC2)nc2ccsc12 | nt | 72* | nt | nt | 60 | 47
O=C(c1ccccc1)N1CCN(S(=O)(=O)c2ccccc2)CC1 | 2 | -35 | 0 | -2 | nt | nt
Cc1ccc(NS(=O)(=O)c2ccc(-n3cccn3)cc2)cc1C | -3 | 57 | 4 | 0 | 59 | 52
Cc1ccc(S(=O)(=O)N2CCC(=O)N(C(COCc3ccccc3)Cc3ccccc3)CC2)cc1 (centres undefined) | 5 | -6 | 3 | 2 | nt | nt
O=C(O)c1cccc(NC(=S)NC(NC(=O)c2cccc([N+](=O)[O-])c2)C(Cl)(Cl)Cl)c1 (centres undefined) | 2 | -9 | 3 | 6 | nt | nt
NC(=O)CC(NC(=O)c1ccc(Br)cc1)c1ccc(N2CCCCCC2)c([N+](=O)[O-])c1 (centres undefined) | 3 | 48 | 0 | 7 | 17 | 27
Cc1cccc(CNC(=O)C2CCC(=O)N(CCc3cccc(F)c3)C2)n1 (centres undefined) | nt | -22 | nt | nt | nt | nt
CCCCc1ccc(S(=O)(=O)N/N=C(/C)c2ccncc2)cc1 | 1 | 86* | -1 | 1 | 51 | 67
CCCS(=O)(=O)NC(=O)C1(C)CCN(C(=O)c2snnc2C)C1 (centres undefined) | nt | 14 | nt | nt | nt | nt
CC1CCc2[nH]nc(C(=O)O)c2C1 (centres undefined) | 2 | -7 | 1 | -5 | nt | nt
Cc1nc2ccccc2cc1OCc1ccccc1 | 1 | 73* | -1 | 5 | 70* | 66
COc1ccc(C(=O)Nc2nc3ccccc3s2)c(OC)c1 | 1 | 97* | 1 | 4 | 89* | 86*
CCN(C(=O)c1cc2c(C)nc3ccccc3c2o1)c1cc(Cl)ccc1OC | 2 | 11 | -3 | 0 | nt | nt
O=C(/C=C/[C@H]1O[C@@H](n2ccc(=O)[nH]c2=O)[C@H](O)[C@@H]1O)NCCN1CCCC1 | nt | -1 | nt | nt | nt | nt
Cc1cccc(NC(=O)CNC(=O)[C@H]2O[C@@H](n3ccc(=O)[nH]c3=O)[C@H](O)[C@@H]2O)c1C | nt | -7 | nt | nt | nt | nt
O=C(Nc1ccc(F)cc1F)N1CCCN(c2ccc(C(F)(F)F)cn2)CC1 | -1 | 21 | 0 | 0 | nt | nt
Cc1ccc(S(=O)(=O)C(NC(=O)c2ccccc2)=C(Cl)Cl)cc1 | 2 | 22 | 0 | 0 | nt | nt
Nc1nc(-c2ccccc2)nn1C(=O)Cc1ccccc1 | 5 | 82* | 3 | 1 | 1 | -3
CCc1ccc(NS(=O)(=O)c2ccc(OC)c3ncccc23)cc1 | 3 | 0 | -1 | -4 | nt | nt
Cn1ncc2c(Nc3cccc([N+](=O)[O-])c3)ncnc21 | 2 | -28 | 6 | 4 | nt | nt
CCN(CC)S(=O)(=O)c1cc(NC(=O)CNc2cccc(S(=O)(=O)N3CCCC3)c2)ccc1C | 4 | 70 | 2 | 2 | 61 | 53
